Bioassay records deposited in PubChem BioAssay by several laboratories.
In the library only some 2.3% were active in any assay of this set; here they are far more common.
TRPC6 act = activates the mouse TRPC6 cation channel. actives 0.13% (n = 310,000). HEK293-TRPC6 membrane potential dye fluorescence; stronger effect = higher value. Q61143. B-score at 10 µM;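 active means B-score of the integrated fluorescence ratio above library mean plus 3 SD, and starting fluorescence ratio within library mean plus 5 SD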;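 further: higher score means more depolarization so channel activation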
Target sequence (Q61143 whole entry, looked up): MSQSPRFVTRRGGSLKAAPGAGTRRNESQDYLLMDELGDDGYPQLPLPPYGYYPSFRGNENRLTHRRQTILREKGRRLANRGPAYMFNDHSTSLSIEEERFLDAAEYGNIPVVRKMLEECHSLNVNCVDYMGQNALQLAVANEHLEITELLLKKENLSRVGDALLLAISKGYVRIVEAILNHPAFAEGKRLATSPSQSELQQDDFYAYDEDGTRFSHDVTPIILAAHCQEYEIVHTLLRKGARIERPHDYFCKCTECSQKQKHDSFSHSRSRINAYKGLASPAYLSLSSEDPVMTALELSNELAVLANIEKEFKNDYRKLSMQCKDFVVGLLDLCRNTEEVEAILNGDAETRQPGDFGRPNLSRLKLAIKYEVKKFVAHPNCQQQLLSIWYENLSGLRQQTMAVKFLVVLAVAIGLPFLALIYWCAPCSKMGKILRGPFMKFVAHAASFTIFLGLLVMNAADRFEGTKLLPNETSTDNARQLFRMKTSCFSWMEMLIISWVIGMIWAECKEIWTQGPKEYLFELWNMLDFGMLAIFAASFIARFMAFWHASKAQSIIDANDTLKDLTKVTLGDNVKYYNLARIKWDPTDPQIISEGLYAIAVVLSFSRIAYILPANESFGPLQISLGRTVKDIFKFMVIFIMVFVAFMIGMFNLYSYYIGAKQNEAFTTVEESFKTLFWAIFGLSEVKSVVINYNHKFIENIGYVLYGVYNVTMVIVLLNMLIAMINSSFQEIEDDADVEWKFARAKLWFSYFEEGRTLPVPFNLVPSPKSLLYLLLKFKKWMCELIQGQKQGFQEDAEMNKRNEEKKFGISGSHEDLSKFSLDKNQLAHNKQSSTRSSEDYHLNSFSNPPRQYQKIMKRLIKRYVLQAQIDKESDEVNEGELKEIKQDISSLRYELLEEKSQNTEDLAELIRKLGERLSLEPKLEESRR
TRPC4 agonist = TRPC4 (mouse) channel activation. HEK293 TRPC4beta/mu-opioid, Fluo4 calcium fluorescence; stronger effect = higher value. Q9QUQ5. B-score at 10 µM. actives 0.49% (n = 310,000). AID 2237;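 active means B-score above 5 SD of library B-scores, and initial fluorescence ratio not above library mean plus 5 SD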;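 further: positive B-score marks a calcium rise read as TRPC4 activation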
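Assay system – TRPC4beta and mu-opioid receptor HEK293 stable cells · Measured by – Fluo4 fluorescence, kinetic · Schedule – dye loading 45 min room temperature, 110 s kinetic read · Read-out – B-scored integrated calcium fluorescence ratio · Controls – buffer and maximal DAMGO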
Yeast superoxide = yeast age-related superoxide inhibition as caloric restriction mimetic | S. cerevisiae aged cells, superoxide DHE fluorescence; stronger effect = lower value | superoxide response (% of plate mean), % at 10 µM | actives 0.18% (n = 330,000);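 active means superoxide response under a set limit, about three screen SD below normal, cut at about 65% in these data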;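 further: yeast aged for seven days with compound at 30 °C before DHE staining; 100% = average MFI of all compound-treated wells on the plate with controls excluded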
TRPC4 potent = allosteric potentiators of mouse TRPC4 channel; Q9QUQ5; HEK293 TRPC4beta/mu-opioid, DAMGO EC20, Fluo-4 Ca2+ flux; stronger effect = higher value; B-score at 10 µM; actives 0.42% (n = 310,000); AID 2227;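 active means B-score of calcium response area above 5 SD of library B-scores, with initial fluorescence ratio within 5 SD of library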;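 further: B-score of integrated fluorescence ratio over time as area under calcium response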
TRPC6 inhibitor = mouse TRPC6 channel inhibition; HEK293-TRPC6, membrane potential dye, ACh-evoked depolarization; stronger effect = lower value; B-score at 10 µM; actives 1.1% (n = 310,000); AID 2553;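 active means B-score under library mean minus 3 SD, initial fluorescence not abnormally high, positive integrated signal ratio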;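 further: B-score derived from integrated fluorescence ratio over the kinetic read; more negative B-score means stronger inhibition of depolarization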
TRPC4 inh = TRPC4 (mouse) channel inhibition. actives 0.39% (n = 300,000). AID 2247. HEK293 TRPC4beta/mu-opioid, DAMGO-evoked Fluo4 calcium flux; stronger effect = lower value. Q9QUQ5. B-score at 10 µM;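 active means B-score over 3 SD under the library average, no early fluorescence shift, positive overall ratio signal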
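Test system – stable TRPC4beta/mu-opioid receptor HEK293 cells · Probe or stimulus – DAMGO, a submaximal dose followed by a maximal one · Dosing – one concentration per compound · Signal – Fluo4 calcium fluorescence by kinetic imaging, 5 s 1 Hz baseline · Evaluation – per-well B score of integrated baseline-normalized Fluo4 ratio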
HEK293 TRPC6 ctr = counter-screen for TRPC6 modulators: effect in parental HEK293 cells | membrane potential dye fluorescence | membrane potential signal change, % at 10 µM | AID 488924 | actives 51% (n = 2,400) | shares compounds with TRPC6 inhibitor;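 active means membrane potential signal moves up or down beyond 5 SD from buffer-only wells, on both duplicate plates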
HEK293 MPD ctr 2 = parental HEK293 nonspecific activity of TRPC6 modulators, second screen; membrane potential dye fluorescence; after compound, maximal acetylcholine stimulation; actives 14% (n = 2,400); inhibition, % at 10 µM; shares compounds with TRPC6 inhibitor; AID 488926;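 active means membrane potential signal drops by more than 5 SD from the mean control signal, in both duplicate plates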;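 further: plate controls were acetylcholine ECmax control wells for no effect and buffer only wells for full effect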
TRPC4/MOR mod = selectivity of TRPC6 modulators against mouse TRPC4; percent change from control (negative = decrease, positive = increase), % at 10 µM; actives 69% (n = 2,400); HEK293 TRPC4/mu-opioid, membrane potential fluorescence; shares compounds with TRPC6 inhibitor; AID 488927;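 active means membrane potential signal moved up or down beyond 5 SD of buffer control wells, in both duplicate plates, actives on both sides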;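 further: plate controls were assay buffer wells for no effect and DAMGO maximal-effect wells for full effect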
TRPC4 ctr inh 2 = second check of whether TRPC6 modulators also affect mouse TRPC4 | shares compounds with TRPC6 inhibitor | HEK293 TRPC4/mu-opioid, membrane potential dye fluorescence; stimulated with maximal-effect DAMGO | inhibition, % at 10 µM | actives 55% (n = 2,400) | AID 488928;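 active means drop in membrane potential signal beyond 5 SD of the control wells in both duplicate plates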;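 further: TRPC4 counter screen for TRPC6 hits run under conditions tuned for TRPC6 not TRPC4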
TRPC6 inh conf = mouse TRPC6 inhibitor confirmation | inhibition, % at 10 µM | HEK293-TRPC6, membrane potential dye, ACh-evoked depolarization | AID 488960 | actives 43% (n = 3,300) | shares compounds with TRPC6 inhibitor;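 active means fluorescence ratio falls more than 5 SD below the full-stimulation control mean, in both duplicate runs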;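 further: integrated fluorescence ratio of peak minus minimum over baseline after agonist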
TRPC6 act confirm = confirmation of mouse TRPC6 activators | shares compounds with TRPC6 inhibitor | HEK293-TRPC6 membrane potential dye fluorescence, FDSS | activation, % at 10 µM | actives 11% (n = 2,800);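 active means ratio signal rise beyond 5 SD above unstimulated control wells' mean, seen in both duplicate runs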;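 further: plate controls were buffer EC0 wells for no effect and acetylcholine ECmax response for full effect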
* = called active by the depositor; i = inactive; · = no result shown.

SMILES	TRPC6 act	TRPC4 agonist	Yeast superoxide	TRPC4 potent	TRPC6 inhibitor	TRPC4 inh	HEK293 TRPC6 ctr	HEK293 MPD ctr 2	TRPC4/MOR mod	TRPC4 ctr inh 2	TRPC6 inh conf	TRPC6 act confirm
CN1CCN(c2ccc(C(=O)c3ccc(Br)cc3)cc2[N+](=O)[O-])CC1	i	i	102.0	i	-5.94*	i	i	i	-13.0%*	43.0%*	i	i
O=C(O)c1ccc(Cl)c(S(=O)(=O)N(Cc2ccccc2)c2ccc(F)cc2)c1	16.9*	i	98.2	i	i	i	140.0%*	i	22.5%*	i	i	144.0%*
CCOC(=O)c1oc2ccccc2c1CN1CCN(C)CC1	i	i	101.9	i	i	i	·	·	·	·	·	·
CCNC(=S)N1C2CCC1CC(NC(=O)Nc1ccc(C(=O)OCC)cc1)C2 (stereo not given)	i	i	104.1	i	i	i	·	·	·	·	·	·
O=C(NCc1nnc2c3ccccc3c(-c3ccccc3)nn12)c1ccc(Cl)cc1	i	i	104.4	i	i	i	·	·	·	·	·	·
CCNc1[nH]c(=O)n(C)c(=O)c1N=O	i	i	97.0	i	i	i	·	·	·	·	·	·
CN1CCN(c2ccccc2NC(=O)c2ccc(N3CCCC3)c([N+](=O)[O-])c2)CC1	i	i	112.7	i	-10.5*	i	-108.5%*	i	-29.5%*	82.0%*	58.0%*	i
Cc1ccc2nc(Cl)c(/C=N/Nc3nc(C)cc(C)n3)c(=O)n2c1	i	i	96.9	i	-7.97*	i	i	i	-24.5%*	i	i	i
COc1ccc(/C=C2\SC(=O)N(CCC(=O)Nc3ccccc3)C2=O)cc1OC	i	i	100.5	i	i	i	·	·	·	·	·	·
CC(O)CN=c1cc(-c2ccccc2)oc2ccc(Cl)cc12 (stereo not given)	i	i	102.9	i	-7.31*	i	-134.0%*	i	-28.5%*	37.0%*	57.5%*	i
c1ccc2c(c1)CCN(c1ncnc3c1[nH]c1ccccc13)C2	i	86*	90.1	i	-5.72*	i	i	i	i	63.0%*	i	i
O=C(COC(=O)CSc1nnc(-c2ccc(Cl)cc2)o1)Nc1cc(Cl)ccc1Cl	i	i	102.7	i	i	i	·	·	·	·	·	·
OCCC1CN(Cc2ccc(F)cc2)CCN1CCc1ccccc1 (stereo not given)	i	i	95.3	i	i	i	·	·	·	·	·	·
COc1ccccc1OCc1ccc(C(=O)N2CCCCC2)o1	i	i	125.4	i	-5.17*	i	i	i	i	i	i	i
CC(C)OCCCN1CN(S(=O)(=O)c2cccc(Cl)c2)c2nc3ccccc3nc21	i	i	104.5	i	-5.13*	i	i	i	9.5%*	i	i	i
CNC(=O)CC1C(=O)N(c2ccc(F)cc2)C(=S)N1NC(=O)c1ccc(Cl)cc1 (stereo not given)	i	i	99.1	i	-5.57*	i	i	i	i	i	i	i
